# Screens deposited in PubChem BioAssay by several laboratories.
# This is a sample that favours compounds with a hit; in the whole collection about 2.2% have one here.
# Yeast superoxide: lowers age-related superoxide in aged yeast cells; S. cerevisiae aged cells, superoxide DHE fluorescence; stronger effect = lower value; AID 2690; superoxide response (% of plate mean), % at 10 µM; 330,000 compounds, 0.18% hits;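 active = superoxide response under a set limit, about three screen SD below normal, cut at about 65% in these data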;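 note: yeast aged for seven days with compound at 30 °C before DHE staining; 100% = average MFI of all compound-treated wells on the plate with controls excluded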
# VIM-2 inh: blocks Pseudomonas aeruginosa VIM-2 metallo-beta-lactamase; 290,000 compounds, 0.89% hits; purified VIM-2, nitrocefin hydrolysis, epi-absorbance fluorescence; inhibition, % at 5.6 µM;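 active = inhibition above the mean of all tested compounds plus 3 SD, cutoff set per screening run, cut at about 7.5% in these data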;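 note: red hydrolysis product quenches plate fluorescence so inhibitors raise well fluorescence; 0% = enzyme with DMSO and 100% = DMSO without enzyme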
# PvdQ inh: P. aeruginosa PvdQ acylase inhibition; purified PvdQ acylase, fluorescence plate reader; inhibition, % at 10 µM; 340,000 compounds, 0.063% hits; in the data active = inhibition above about 30%, passing the limit was not always enough;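 note: 0% = vehicle neutral wells and 100% = reference inhibitor wells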
# IMP-1 inh: inhibitors of Pseudomonas aeruginosa IMP-1 metallo-beta-lactamase; purified IMP-1, nitrocefin hydrolysis, epi-absorbance fluorescence; inhibition, % at 5.6 µM; 290,000 compounds, 0.45% hits; AID 1556;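 active = inhibition above the mean plus 3 SD of all compounds in the same screening run, cut at about 4.5% in these data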;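 note: 0% = IMP-1 with DMSO and 100% = DMSO wells lacking enzyme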
#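 Assay system: purified IMP-1; Quantity: IMP-1 0.2 nM before substrate addition; Medium: HEPES buffer pH 7.1 with ZnSO4 and Brij 35; Incubation: 15 min enzyme–compound preincubation, then 25 min nitrocefin reaction, 25 °C; Signal: fluorescence quenching readout, ex 480/em 530 nm; Controls: DMSO with and without IMP-1; Repeats: singlicate testing.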
# PHOSPHO1 inh: blocks human PHOSPHO1 phosphatase activity | inhibition, % at 13.3 µM | recombinant PHOSPHO1, absorbance phosphatase assay | 290,000 compounds, 1.1% hits; in the data active = inhibition above about 60%
# Target sequence (Q8TCT1 whole entry, looked up): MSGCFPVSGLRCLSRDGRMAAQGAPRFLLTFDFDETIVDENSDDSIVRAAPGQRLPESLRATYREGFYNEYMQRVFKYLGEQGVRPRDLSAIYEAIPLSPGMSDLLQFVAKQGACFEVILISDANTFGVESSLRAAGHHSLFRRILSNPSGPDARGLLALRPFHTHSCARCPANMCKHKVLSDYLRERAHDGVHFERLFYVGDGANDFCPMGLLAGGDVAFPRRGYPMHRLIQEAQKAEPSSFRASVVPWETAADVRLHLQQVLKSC
# Active calls of the source: *; / = not tested or not shown.
SMILES,Yeast superoxide,VIM-2 inh,PvdQ inh,IMP-1 inh,PHOSPHO1 inh
NC(=S)N/N=C/c1ccc(-c2cc(Cl)ccc2Cl)o1,118.3,-1.5,5.4,-6.5,93.1*
Cc1ccc2[nH]c(=O)c(C(c3nnnn3CC3CCCO3)N3CCc4ccccc4C3)cc2c1 (configuration not stated),97.3,-2.1,-10.4,-1.2,-46.3
O=C(NNC(=S)Nc1cccc2ccccc12)c1cccc(Br)c1,96.9,-3.7,13.2,-3.2,64.4*
CCN(CC)CCN(C)C(=O)CCc1nnc(-c2ccc(C)s2)o1,96.7,-0.3,4.0,-1.3,60.1*
Cc1ccsc1/C=N/n1c(-c2ccccc2)n[nH]c1=S,112.4,-6.5,4.3,-2.8,-12.9
O=C1[C@@H](Oc2ccccc2)[C@@H](c2cccnc2)N1c1ccccc1,98.7,/,-13.1,/,/
O=C1c2cccc3cc([N+](=O)[O-])cc(c23)C(=O)N1CCN1CCCC1,/,3.6,-13.9,-2.4,27.3
COCCn1c(SC(C(=O)Nc2cc(C)ccc2OC)c2ccccc2)nnc1-c1ccc(Cl)cc1 (configuration not stated),83.0,-1.7,7.0,-2.9,62.7*
Brc1cc2c(cc1/C=N/Nc1nc3ccccc3s1)OCO2,104.9,-2.0,-14.6,-1.4,23.5
COc1cc(C(=O)Nc2ccc3c(c2)CCCN3C(=O)c2ccco2)c([N+](=O)[O-])cc1OC,98.1,/,1.0,/,/
COc1cccc2c1-c1c(C(=O)O)cccc1C2=O,102.2,-2.1,-11.7,-3.3,13.9
CCOC(=O)c1cnc(-n2nc(C)cc2C)nc1NCCc1ccccc1,70.2,9.6*,-4.0,-4.2,-12.3
COc1ccc(/C=C/C(=O)NC(=S)Nc2ccc(C(=O)O)cc2)cc1,123.7,-1.2,-5.3,-2.0,67.2*
CCC(Sc1nnc(-c2ccc(C)c(Cl)c2)n1CC)C(=O)Nc1nccs1 (configuration not stated),98.4,-1.5,7.6,-1.6,62.4*
O=C(Cc1ccccc1)Nc1nc(=O)c2ccccc2s1,123.8,11.0*,-21.3,-0.1,-132.6
COc1ccc(C2CC(=O)N3CN(c4ccccc4F)CSC3=C2C#N)cc1OC (configuration not stated),111.3,-2.3,10.6,-0.7,90.4*
Cc1cccc(-n2c(CNC(=O)c3cccc([N+](=O)[O-])c3C)n[nH]c2=S)c1,104.6,8.8*,-17.1,-3.1,-25.8
Cc1ccc(C(=O)OCC(=O)Nc2ccc3c(c2)OCO3)c(O)c1,98.6,/,-4.3,/,/
CCOc1ccc(CN(C)CC(=O)NCc2ccccc2)cc1,68.5,1.2,-9.6,0.4,32.7
CC(=O)c1ccsc1-c1c(C)cc2oc(=O)cc(-c3ccccc3)c2c1C,111.3,/,-8.1,/,/
Cn1c(N)c(C#N)c2c(c1=S)CSC(C)(C)C2,114.8,-0.3,0.9,0.4,91.4*
O=C(CSc1nnc(-c2ccc(S(=O)(=O)N3CCCC3)cc2)n1CC1CCCO1)NC1CC1 (configuration not stated),85.5,1.4,-10.3,-0.9,84.2*
CC(=O)c1ccccc1C(=O)N1CCC(n2nccc2NC(=O)C2CC2)CC1,93.5,-1.9,-20.9,-3.2,65.8*
O=Cc1ccc(-c2nc3ccccc3s2)o1,73.3,-1.3,3.8,-2.1,36.7
CCCCCCSc1ccc([C@@H]2[C@@H]3C(=O)N(C)C(=O)[C@@H]3[C@]3(C(=O)OC)CCCCN23)cc1,104.0,/,-22.0,/,/
SMILES,Yeast superoxide,VIM-2 inh,PvdQ inh,IMP-1 inh,PHOSPHO1 inh
CCOC(OCC)c1cn(Cc2ccc3c(c2)C(=O)c2ccccc2C3=O)nn1,115.5,9.9*,/,-0.6,-24.2
Cc1noc(C)c1NC(=O)N(C)C[C@H]1Oc2ccc(NC(=O)Nc3ccc(C(F)(F)F)cc3)cc2C(=O)N([C@H](C)CO)C[C@@H]1C,86.6,/,-14.1,/,/
COc1ccc(-c2csc(NC(=O)c3ccccc3S(C)(=O)=O)n2)cc1,112.4,-3.0,1.3,-2.3,-76.8
Cc1ccc2c(c1)C1(C(=O)N2)N2CCCC2C(C(=O)c2ccc3ccccc3c2)C12C(=O)Nc1ccccc12 (configuration not stated),/,/,-5.4,/,/
CCCCn1c(N)c(N(CC(C)C)C(=O)C2CCCO2)c(=O)[nH]c1=O (configuration not stated),96.1,/,-11.7,/,/
CCn1c(C)[n+](CC(O)COCC2CC=CCC2)c2ccccc21 (configuration not stated),91.6,-2.4,-3.4,-2.1,104.3*
COc1cc(Cl)c(C)cc1NC(=O)CSC1=NCCS1,124.3,/,-11.0,/,/
COC(=O)Oc1nsnc1N1CCOCC1,130.1,-2.8,-7.1,-1.5,91.7*
Cc1cc(C)cc(OCC(=O)NN2Cc3ccccc3C2=N)c1,105.0,0.8,2.2,-1.6,7.1
COc1ccc(NC(=O)N(C)C[C@H]2Oc3ccc(NC(=O)NC4CCCCC4)cc3C(=O)N([C@H](C)CO)C[C@@H]2C)cc1,86.0,/,-1.0,/,/
COc1ccc(C(=O)C2CCCN(C(=O)c3cccnc3SC)C2)c(C)c1 (configuration not stated),102.3,-3.3,2.8,-1.6,24.8
COc1ccc(C2=C(C=O)Cc3ccccc3O2)cc1,79.3,/,109.9*,/,/
CCSC1=C(C#N)C(c2ccc3c(c2)OCO3)C2=C(CCCC2=O)N1 (configuration not stated),95.4,-0.4,-7.8,-4.5,5.7
Cc1cc(NC(=O)C2C3C(=O)N(CC4CCCO4)C(C(=O)NC(C)(C)C)C34C=CC2(C)O4)no1 (configuration not stated),91.8,-3.1,-7.7,-2.0,8.9
O=C1NC(=O)c2cc3ccccc3cc21,97.4,/,-7.3,/,/
Cc1cc(C)c2nc(NCCCNC(=S)NCCCN(C)C)c(C#N)cc2c1,116.2,2.8,2.8,0.1,-21.9
CN(c1ccccc1)S(=O)(=O)c1nnc(NC(=O)C2CCCCC2)s1,75.8,-2.8,8.0,-3.7,70.0*
COc1cc(OC)cc(C(=O)Nc2nnc(SCC(=O)NCc3ccco3)s2)c1,96.8,3.2,-9.2,-0.8,4.2
CN1CCC(N(C)C(=O)/C(C#N)=C/c2ccc(OC(F)F)cc2)CC1,/,0.4,-7.5,-1.1,34.3
Cc1ccc(S(=O)(=O)CCC(=O)OC(C)C(=O)N2CCc3ccccc32)cc1 (configuration not stated),95.8,/,5.3,/,/
Cn1c2ccccc2c2nnc(SCC(=O)NC3CCCC3)nc21,96.0,9.2*,-13.3,-2.2,23.2
O=C(c1csc2c1CCCC2)n1cccn1,60.4*,/,4.2,/,/
CC1CCc2c(nc3sc4c(c3c2N)CCCC4)C1 (configuration not stated),80.6,8.1*,-13.5,-0.1,-6.0
Cc1ccc(S(=O)(=O)NCC(=O)OCc2nnc(-c3ccccc3)o2)cc1,102.0,-1.4,-19.2,-3.1,65.4*
Cc1cc2nc(CCN(Cc3cccnc3)C(=S)Nc3ccccc3)[nH]c2cc1C,93.1,0.8,-5.9,-1.5,92.5*
